Experimental data taken from PMC10870114 (Clinical Cancer Research, 2023).

Tests used:
[1] = test system: patients with locally advanced head and neck cancer; conditions: NCT02516813; cited from earlier work
[2] = Plasma pharmacokinetics on fraction day; type: in vivo, human
[3] = test system: patients with locally advanced rectal cancer; assay: Treatment-emergent adverse events; type: in vivo, human
[4] = target: DNA-PK (Homo sapiens, UniProt P78527); assay: pDNA-PK/tDNA-PK ratio in bleomycin-stimulated PBMCs, pre- and post-dosing; conditions: PBMCs stimulated with bleomycin ex vivo; evidence of target engagement
[5] = test system: locally advanced rectal cancer; assay: Neoadjuvant rectal; type: in vivo, human; conditions: for NAR score, median: patients who underwent surgery
Procedure, shortened: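 Patients without clinical complete response were to have surgery 9.5±2 weeks after CRT completion. On the resected tissue, tumour regression was graded by the modified Ryan scheme, from 0 (complete response) to 3 (poor or no response). The NAR score was calculated only for operated patients, with lower scores denoting better prognosis.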

[6] = test system: patients with locally advanced rectal cancer; assay: Dose-limiting toxicities; type: in vivo, human
[7] = test system: patients with advanced solid tumors; conditions: cited from earlier work
[8] = test system: locally advanced rectal cancer; assay: Disease-free survival, recurrence and progression events; type: in vivo, human
Procedure, shortened: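 They also received capecitabine 825 mg/m2 twice daily and RT 50–50.4 Gy in 25 or 28 fractions, 5 days/week, for 5–5.5 weeks. DFS was estimated by Kaplan–Meier with two-sided 95% CI.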

[9] = Overall, peposertib 50-250 mg + RT + capecitabine, n = 19
[10] = peposertib 50 mg + RT + capecitabine, n = 1
[11] = peposertib 100 mg + RT + capecitabine, n = 6
[12] = peposertib 150 mg + RT + capecitabine, n = 6
[13] = peposertib 250 mg + RT + capecitabine, n = 6

SMILES: COc1ccc([C@@H](O)c2cc(-c3ncnc4cc(N5CCOCC5)ccc34)c(F)cc2Cl)nn1 [Peposertib]
- Safety of combination with RT and full doses of cisplatin [1]: could not be safely combined
- Dose proportionality of exposure ([2]; across all dose levels after single and multiple dosing): dose proportional
- half-life ([2]; human, plasma, oral, Mean terminal half-life, all dosing groups, independent of the dose level): 300 to 360 min
- Accumulation after multiple once-daily dosing ([2]; in vivo): No relevant peposertib accumulation
- Grade 4 TEAE: lymphocyte count decrease ([3]; 100-mg cohort): 1 n
- Grade 4 TEAE: lymphopenia ([3]; 100-mg cohort): 1 n
- Grade 4 TEAE: lymphopenia ([3]; 150-mg cohort): 1 n
- Grade 4 TEAE: enterocolitis ([3]; 250-mg cohort): 1 n
- Grade 4 TEAE: leukopenia and lymphocyte count decrease ([3]; 250-mg cohort): 1 n
- Patients with any Capecitabine-related TEAE [3, 9]: 19 (100) n (%)
- Patients with any Capecitabine-related grade ≥3 TEAE [3, 9]: 10 (53) n (%)
- Patients with any Capecitabine-related grade ≥4 TEAE [3, 9]: 5 (26) n (%)
- Patients with any Capecitabine-related serious TEAE [3, 9]: 5 (26) n (%)
- Patients with any Grade ≥3 TEAE [3, 9]: 14 (74) n (%)
- Patients with any Grade ≥4 TEAE [3, 9]: 5 (26) n (%)
- Patients with any Peposertib-related TEAE [3, 9]: 17 (90) n (%)
- Patients with any Peposertib-related grade ≥ 3TEAE [3, 9]: 13 (68) n (%)
- Patients with any Peposertib-related grade ≥4 TEAE [3, 9]: 5 (26) n (%)
- Patients with any Peposertib-related serious TEAE [3, 9]: 6 (32) n (%)
- Patients with any RT-related TEAE [3, 9]: 19 (100) n (%)
- Patients with any RT-related grade ≥3 TEAE [3, 9]: 9 (47) n (%)
- Patients with any RT-related grade ≥4 TEAE [3, 9]: 4 (21) n (%)
- Patients with any RT-related serious TEAE [3, 9]: 5 (26) n (%)
- Patients with any Serious TEAE [3, 9]: 7 (37) n (%)
- Patients with any TEAE [3, 9]: 19 (100) n (%)
- Patients with any TEAE leading to death [3, 9]: 0 n (%)
- Patients with any TEAE leading to permanent discontinuation of RT [3, 9]: 2 (11) n (%)
- Patients with any TEAE leading to permanent discontinuation of capecitabine [3, 9]: 3 (15.8) n (%)
- Patients with any TEAE leading to permanent discontinuation of peposertib [3, 9]: 4 (21) n (%)
- Patients with any TEAE leading to study discontinuation [3, 9]: 0 n (%)
- Most frequently reported TEAE: fatigue ([3]; across all cohorts, n = 9): 47.4%
- Most frequently reported TEAE: nausea ([3]; across all cohorts, n = 9): 47.4%
- Most frequently reported TEAE: proctitis ([3]; across all cohorts, n = 9): 47.4%
- Most frequently reported TEAE: diarrhea ([3]; across all cohorts, n = 15): 78.9%
- Patients with grade ≥3 TEAE ([3]; all cohorts, 14 of 19 patients): 73.7%
- Grade ≥3 TEAE: diarrhea ([3]; all cohorts, n = 19): 15.8%
- Grade ≥3 TEAE: enterocolitis ([3]; all cohorts, n = 19): 15.8%
- Grade ≥3 TEAE: lymphocyte count decreased ([3]; all cohorts, n = 19): 36.8%
- Grade ≥3 TEAE: lymphopenia ([3]; all cohorts, n = 19): 21.1%
- Patients with any Capecitabine-related TEAE [3, 10]: 1 (100) n (%)
- Patients with any Capecitabine-related grade ≥3 TEAE [3, 10]: 0 (0) n (%)
- Patients with any Capecitabine-related grade ≥4 TEAE [3, 10]: 0 (0) n (%)
- Patients with any Capecitabine-related serious TEAE [3, 10]: 0 n (%)
- Patients with any Grade ≥3 TEAE [3, 10]: 0 (0) n (%)
- Patients with any Grade ≥4 TEAE [3, 10]: 0 (0) n (%)
- Patients with any Peposertib-related TEAE [3, 10]: 1 (100) n (%)
- Patients with any Peposertib-related grade ≥ 3TEAE [3, 10]: 0 (0) n (%)
- Patients with any Peposertib-related grade ≥4 TEAE [3, 10]: 0 (0) n (%)
- Patients with any Peposertib-related serious TEAE [3, 10]: 0 n (%)
- Patients with any RT-related TEAE [3, 10]: 1 (100) n (%)
- Patients with any RT-related grade ≥3 TEAE [3, 10]: 0 (0) n (%)
- Patients with any RT-related grade ≥4 TEAE [3, 10]: 0 (0) n (%)
- Patients with any RT-related serious TEAE [3, 10]: 0 n (%)
- Patients with any Serious TEAE [3, 10]: 0 n (%)
- Patients with any TEAE [3, 10]: 1 (100) n (%)
- Patients with any TEAE leading to death [3, 10]: 0 n (%)
- Patients with any TEAE leading to permanent discontinuation of RT [3, 10]: 0 (0) n (%)
- Patients with any TEAE leading to permanent discontinuation of capecitabine [3, 10]: 0 (0) n (%)
- Patients with any TEAE leading to permanent discontinuation of peposertib [3, 10]: 0 (0) n (%)
- Patients with any TEAE leading to study discontinuation [3, 10]: 0 n (%)
- Patients with any Capecitabine-related TEAE [3, 11]: 6 (100) n (%)
- Patients with any Capecitabine-related grade ≥3 TEAE [3, 11]: 2 (33) n (%)
- Patients with any Capecitabine-related grade ≥4 TEAE [3, 11]: 2 (33) n (%)
- Patients with any Capecitabine-related serious TEAE [3, 11]: 2 (33) n (%)
- Patients with any Grade ≥3 TEAE [3, 11]: 4 (67) n (%)
- Patients with any Grade ≥4 TEAE [3, 11]: 2 (33) n (%)
- Patients with any Peposertib-related TEAE [3, 11]: 5 (83) n (%)
- Patients with any Peposertib-related grade ≥ 3TEAE [3, 11]: 3 (50) n (%)
- Patients with any Peposertib-related grade ≥4 TEAE [3, 11]: 2 (33) n (%)
- Patients with any Peposertib-related serious TEAE [3, 11]: 2 (33) n (%)
- Patients with any RT-related TEAE [3, 11]: 6 (100) n (%)
- Patients with any RT-related grade ≥3 TEAE [3, 11]: 2 (33) n (%)
- Patients with any RT-related grade ≥4 TEAE [3, 11]: 1 (17) n (%)
- Patients with any RT-related serious TEAE [3, 11]: 2 (33) n (%)
- Patients with any Serious TEAE [3, 11]: 3 (50) n (%)
- Patients with any TEAE [3, 11]: 6 (100) n (%)
- Patients with any TEAE leading to death [3, 11]: 0 n (%)
- Patients with any TEAE leading to permanent discontinuation of RT [3, 11]: 0 (0) n (%)
- Patients with any TEAE leading to permanent discontinuation of capecitabine [3, 11]: 0 (0) n (%)
- Patients with any TEAE leading to permanent discontinuation of peposertib [3, 11]: 0 (0) n (%)
- Patients with any TEAE leading to study discontinuation [3, 11]: 0 n (%)
- Patients with any Capecitabine-related TEAE [3, 12]: 6 (100) n (%)
- Patients with any Capecitabine-related grade ≥3 TEAE [3, 12]: 2 (33) n (%)
- Patients with any Capecitabine-related grade ≥4 TEAE [3, 12]: 1 (17) n (%)
- Patients with any Capecitabine-related serious TEAE [3, 12]: 0 n (%)
- Patients with any Grade ≥3 TEAE [3, 12]: 4 (67) n (%)
- Patients with any Grade ≥4 TEAE [3, 12]: 1 (17) n (%)
- Patients with any Peposertib-related TEAE [3, 12]: 5 (83.3) n (%)
- Patients with any Peposertib-related grade ≥ 3TEAE [3, 12]: 4 (67) n (%)
- Patients with any Peposertib-related grade ≥4 TEAE [3, 12]: 1 (17) n (%)
- Patients with any Peposertib-related serious TEAE [3, 12]: 0 n (%)
- Patients with any RT-related TEAE [3, 12]: 6 (100) n (%)
- Patients with any RT-related grade ≥3 TEAE [3, 12]: 2 (33) n (%)
- Patients with any RT-related grade ≥4 TEAE [3, 12]: 1 (17) n (%)
- Patients with any RT-related serious TEAE [3, 12]: 0 n (%)
- Patients with any Serious TEAE [3, 12]: 0 n (%)
- Patients with any TEAE [3, 12]: 6 (100) n (%)
- Patients with any TEAE leading to death [3, 12]: 0 n (%)
- Patients with any TEAE leading to permanent discontinuation of RT [3, 12]: 1 (17) n (%)
- Patients with any TEAE leading to permanent discontinuation of capecitabine [3, 12]: 1 (17) n (%)
- Patients with any TEAE leading to permanent discontinuation of peposertib [3, 12]: 1 (17) n (%)
- Patients with any TEAE leading to study discontinuation [3, 12]: 0 n (%)
- Patients with any Capecitabine-related TEAE [3, 13]: 6 (100) n (%)
- Patients with any Capecitabine-related grade ≥3 TEAE [3, 13]: 6 (100) n (%)
- Patients with any Capecitabine-related grade ≥4 TEAE [3, 13]: 2 (33) n (%)
- Patients with any Capecitabine-related serious TEAE [3, 13]: 3 (50) n (%)
- Patients with any Grade ≥3 TEAE [3, 13]: 6 (100) n (%)
- Patients with any Grade ≥4 TEAE [3, 13]: 2 (33) n (%)
- Patients with any Peposertib-related TEAE [3, 13]: 6 (100) n (%)
- Patients with any Peposertib-related grade ≥ 3TEAE [3, 13]: 6 (100) n (%)
- Patients with any Peposertib-related grade ≥4 TEAE [3, 13]: 2 (33) n (%)
- Patients with any Peposertib-related serious TEAE [3, 13]: 4 (67) n (%)
- Patients with any RT-related TEAE [3, 13]: 6 (100) n (%)
- Patients with any RT-related grade ≥3 TEAE [3, 13]: 5 (83.3) n (%)
- Patients with any RT-related grade ≥4 TEAE [3, 13]: 2 (33) n (%)
- Patients with any RT-related serious TEAE [3, 13]: 3 (50) n (%)
- Patients with any Serious TEAE [3, 13]: 4 (67) n (%)
- Patients with any TEAE [3, 13]: 6 (100) n (%)
- Patients with any TEAE leading to death [3, 13]: 0 n (%)
- Patients with any TEAE leading to permanent discontinuation of RT [3, 13]: 1 (17) n (%)
- Patients with any TEAE leading to permanent discontinuation of capecitabine [3, 13]: 2 (33) n (%)
- Patients with any TEAE leading to permanent discontinuation of peposertib [3, 13]: 3 (50) n (%)
- Patients with any TEAE leading to study discontinuation [3, 13]: 0 n (%)
- Peposertib dose at which inhibition of DNA-PK autophosphorylation was observed [4]: ≥ 150 mg
- NAR score, median ([5]; 100-mg dose cohort): 9.4
- NAR score, median ([5]; 150-mg dose cohort): 13.8
- NAR score, median ([5]; 250-mg dose cohort): 15.0
- Patients with a Ryan score of 1 ([5]; one each in the 100-mg and 150-mg cohorts): two patients
- DLT reported overall ([6]; all dose cohorts): five
- Peposertib dose considered tolerable in combination with RT and capecitabine ([6]; based on the totality of safety data): ≤ 150 mg once daily
- Dose-limiting toxicities, patients with DLT of evaluable patients ([6]; peposertib 100 mg once daily + CRT, radiation skin injury and enterocolitis): one out of five
- Dose-limiting toxicities, patients with DLT of evaluable patients ([6]; peposertib 250 mg once daily + CRT, two enterocolitis and one proctitis): three out of six
- MTD and RP2D ([6]; peposertib + capecitabine-based CRT, study enrollment prematurely discontinued): not declared
- Toxicity of peposertib monotherapy [7]: no significant toxicity
- Dose recommended for further evaluation ([7]; monotherapy): 400 mg twice daily
- Disease-free survival time: Median [8, 9]: 21.2 mo
- Disease-free survival time: Minimum [8, 9]: 0 mo
- Disease-free survival time: Number of events (PD, deaths) [8, 9]: 5 (26.3) n (%)
- Disease-free survival time: maximum [8, 9]: 23.5 mo
- Disease-free survival rate at 18 months ([8]; all cohorts, Kaplan-Meier estimate, 95% CI, 25.9–87.9): 65.9%
- Median DFS ([8]; all cohorts, 95% CI, 18.0–not done): 21.2 months
- Locoregional recurrence within the study period ([8]; nine patients who underwent surgery, follow-up of up to 2 years): none
- Progression events at data cutoff ([8]; three deaths, two progressive disease events): five
